Measurements gathered from unrelated publications.
Protocols differ between the studies behind these lines.
DYRK1B: Dual specificity tyrosine-phosphorylation-regulated kinase 1B (DYRK1B, Homo sapiens, UniProt Q9Y463)
PTGS2: Prostaglandin G/H synthase 2 (PTGS2, Homo sapiens, UniProt P35354)

SMILES	target	assay	conditions	endpoint	result
O=C(O)c1ccc2c(c1)nc(Nc1cccc(F)c1)c1ccncc12	DYRK1B	enzyme activity, inhibitor, radiometric	1 µM	remaining activity	13%
Cc1cc2c(cc1N1C(=O)c3cccc4c(Cl)ccc(c34)C1=O)n(C)c(=O)n2C	Transcription intermediary factor 1-beta (TRIM28, Homo sapiens, UniProt Q13263)	thermal stability, DSF	10 µM	ΔTm	0.3 °C
O=C(O)c1ccc2c(c1)nc(Nc1ccc(F)c(Cl)c1)c1ncncc12	DYRK1B	enzyme activity, inhibitor, radiometric	1 µM	remaining activity	60%
O=c1cc(-c2ccc(O)cc2)oc2cc(O)cc(O)c12	PTGS2	enzyme activity, inhibitor	0.49 µg/mL	inhibition	16.4%
C[S+]([O-])c1ccc(-c2nc(-c3ccncc3)c(-c3ccc(F)cc3)[nH]2)cc1 (centres unmarked)	Bromodomain testis-specific protein, BD2 (BRDT, Homo sapiens, UniProt Q58F21)	thermal stability, DSF	10 µM	ΔTm	0.59 °C
O=C(O)c1ccc(O)cc1	PTGS2	enzyme activity, inhibitor	0.49 µg/mL	inhibition	19.4%
Cc1cnc(Nc2ccc(OCCN3CCCC3)cc2)nc1Nc1cccc(S(=O)(=O)NC(C)(C)C)c1	Bromodomain testis-specific protein, BD1 (BRDT, Homo sapiens, UniProt Q58F21)	thermal stability, DSF	10 µM	ΔTm	3.38 °C
NS(=O)(=O)c1ccc(Nc2nc(-c3ccc(F)cc3)c3ccccc3n2)cc1	CREB-binding protein (CREBBP, Homo sapiens, UniProt Q92793)	binding, competition with immobilised ligand	1 µM	remaining binding	54%
